High-throughput results: PubChem, The Scripps Research Institute Molecular Screening Center
Most compounds without a hit are left out; they make up all but 4% or so of the library.
OX1R antag-1 = antagonists of human orexin 1 receptor. O43613. CHO/OX1R cells, Fluo-8 calcium fluorescence, orexin A. inhibition, % at 5 µM. 330,000 tested, 0.43% active;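 active means inhibition above its plate's threshold, mean inhibition of all tested compounds on the plate plus 3 SD, cut at about 37% in these data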;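 further: 0% = orexin A challenge wells and 100% = SB-334867-A antagonist wells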
Target sequence (O43613 whole entry, looked up): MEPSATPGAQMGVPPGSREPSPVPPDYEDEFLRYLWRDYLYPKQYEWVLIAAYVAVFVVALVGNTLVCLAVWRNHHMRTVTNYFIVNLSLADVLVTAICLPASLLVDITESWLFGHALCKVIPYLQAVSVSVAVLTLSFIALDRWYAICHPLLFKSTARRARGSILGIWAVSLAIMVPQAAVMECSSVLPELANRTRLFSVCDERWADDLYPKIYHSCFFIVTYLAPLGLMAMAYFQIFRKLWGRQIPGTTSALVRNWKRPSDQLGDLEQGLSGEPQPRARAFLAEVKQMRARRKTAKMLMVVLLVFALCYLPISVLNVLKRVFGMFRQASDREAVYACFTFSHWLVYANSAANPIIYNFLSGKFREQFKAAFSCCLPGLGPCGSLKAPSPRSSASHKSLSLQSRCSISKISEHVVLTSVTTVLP
OX1R antag-2 = antagonists of human orexin 1 receptor (OX1R); O43613; OX1R-expressing cells, FRET antagonist read-out; inhibition, % at 6.6 µM; 330,000 tested, 1.8% active; AID 485270; in the data active means inhibition mostly above about 38%, no sharp cut-off; inactive means mostly below about 40%;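 further: 0% = agonist challenge alone and 100% = reference antagonist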
CHO parental Ca = signal in parental CHO cells, OX1R antagonist counter-screen; inhibition, % at 5.6 µM; parental CHO-K1, ATP-induced calcium, Fluo-8 fluorescence; 330,000 tested, 0.63% active;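 active means inhibition above that plate's mean sample inhibition plus 3 SD, cut at about 26% in these data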;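 further: 0% = ATP-challenged DMSO wells and 100% = DMSO wells without ATP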
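Assay system: untransfected parental CHO cell line. Also added: ATP agonist challenge. Dosing: one dose, 5.6 µM nominal. Measured by: Fluo-8 fluorescence. Read-out: % inhibition. Benchmarks: ATP wells versus no-ATP DMSO wells. Repeats: no replicates.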
TAAR1 antagonist = antagonists of human TAAR1 | AID 624466 | CHO RD-HGA16 TAAR1, Fluo-8 calcium fluorescence, antagonist | 360,000 tested, 1.5% active | Q96RJ0 | inhibition, % at 3 µM;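 active means inhibition above a per-plate cutoff, the mean inhibition of test compounds on that plate plus 3 SD, cut at about 49% in these data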;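 further: 0% = DMSO plus EC80 beta-PEA response and 100% = DMSO alone without agonist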
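Test system: CHO RD-HGA16 cells bearing hTAAR1 | Reagent: β-PEA, EC80 | Compound dosing: 3 µM, single point | Schedule: Dye loading 75 min at 37 °C, then 30 min room temperature | Signal: Calcium fluorescence with Fluo-8 | Evaluation: Percent inhibition of PEA-evoked calcium signal, max/basal emission ratio | Control set: DMSO-only wells and EC80 β-PEA-stimulated wells | Repeats: Singlicate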
TAAR1 agonist = agonists of human TAAR1; CHO RD-HGA16 TAAR1, Fluo-8 calcium fluorescence; vehicle wells 0%, saturating PEA agonist 100%; Q96RJ0; 360,000 tested, 0.99% active; activation, % at 3 µM;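 active means activation above the mean activation of all test compounds in the run plus 3 SD, cut at about 38% in these data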
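Assay system: CHO-derived RD-HGA16 cells with stable Gα16 and human TAAR1; timing: 17-24 h seeding, 75 min 37 °C dye, 30 min RT; read-out: % activation from peak over basal fluorescence ratio, DMSO-to-PEA scaled; measured by: kinetic Fluo-8 calcium fluorescence; benchmarks: low control DMSO, high control PEA (EC100); doses: 3 µM single concentration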
OX1R Fluo8 conf = OX1R (human) antagonism, confirmed; 1,100 tested, 38% active; inhibition, % at 5 µM; CHO/OX1R cells, orexin A calcium Fluo-8 fluorescence; shares compounds with OX1R antag-1; AID 492963; in the data active means inhibition above about 29%;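 further: 0% = agonist challenge alone and 100% = reference antagonist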
CHO Ca counter = signal in parental CHO cells, OX1R antagonist counter-screen; shares compounds with OX1R antag-1; parental CHO-K1, ATP-induced calcium, Fluo-8 fluorescence; inhibition, % at 5.6 µM; 1,100 tested, 9.3% active; AID 492965;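 active means inhibition above a per-plate limit, the mean inhibition of that plate's test compounds plus 3 SD, cut at about 25% in these data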;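 further: 0% = ATP challenge with DMSO and 100% = DMSO without ATP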
* hit, by the source's call; x = no result given.

SMILES	OX1R antag-1	OX1R antag-2	CHO parental Ca	TAAR1 antagonist	TAAR1 agonist	OX1R Fluo8 conf	CHO Ca counter
COc1ccc(N2C(=O)c3n[nH]c(C)c3C2c2ccc(F)cc2)cc1 (stereo not drawn)	x	x	x	-28.7	1.7	x	x
O=C1/C(=C/c2ccc3c(c2)OCO3)SC(=S)N1CCC(=O)N(CCO)c1ccccc1	x	x	x	27.0	4.3	x	x
CCCCOc1ccc(S(=O)(=O)NNC(=O)c2cc3ccccc3o2)cc1	-30.9	9.0	-26.6	41.6	5.5	x	x
COc1ccc(NC(=O)c2cc(-c3ccc(C)o3)nc3ccccc23)cc1OC	-17.3	32.9	-13.4	37.5	12.9	x	x
CCOc1ccc(NC2=C(Cl)C(=O)N(Cc3ccccc3)C2=O)cc1	51.1*	32.8	4.7	-7.6	-0.5	-7.4	-8.3
CS(=O)(=O)n1nc(-c2ccc(Cl)cc2)nc1N	-8.5	16.7	-11.5	5.2	5.0	x	x
O=C(Nc1ccc(OC(F)(F)F)cc1)N1CCN(c2ccnc3cc(Cl)ccc23)CC1	24.2	16.5	-2.0	-22.2	-0.9	18.5	35.4*
COc1cccc(S(=O)(=O)NCc2ccc(C(=O)Nc3cccc(Cl)c3)cc2)c1	45.3*	51.5	16.2	50.3*	9.1	-0.9	-1.3
Cc1ncsc1CCOC(=O)c1ccc(N2CCOCC2)c([N+](=O)[O-])c1	34.3	52.9	18.4	-2.8	4.5	13.3	21.5
Cc1c(NC(=O)c2cc(-c3cccs3)nc3ccccc23)c(=O)n(-c2ccccc2)n1C	-24.6	31.9	-18.1	46.3	20.2	x	x
Cc1coc2cc3oc(=O)ccc3cc12	105.8*	4.6	-0.6	-4.3	1.4	1.8	17.6
COc1ccc(NC(=O)c2cc(-c3ccccc3Cl)on2)cc1OC	36.8	40.9	-25.1	39.0	7.2	30.0*	-2.6
CC(=O)c1cccc(-c2ccnc3c2CC(C(=O)Nc2ccccc2)O3)c1 (stereo not drawn)	x	x	x	10.3	1.8	x	x
O=C1Nc2ccc(S(=O)(=O)NCCC3=CCCCC3)c3cccc1c23	34.3	60.5	18.8	24.0	17.6	-1.7	0.9
CCC1(C)Cc2c(sc(NC(=S)NC(=O)c3ccccc3)c2C#N)CO1 (stereo not drawn)	3.0	11.8	1.7	-12.0	1.7	x	x
CCSC1=N/C(=C\C=C2/Oc3ccccc3N2CC)C(=O)S1	31.7	42.5	12.5	0.3	6.4	15.9	12.2
C=CCC(COCc1ccccc1)NS(=O)(=O)c1ccccc1Br (stereo not drawn)	34.1	49.4	-11.0	23.2	8.0	8.0	-6.8
CCCCOc1ccc(S(=O)(=O)Nc2cc(OC)ccc2OC)cc1	50.9*	14.9	16.7	4.2	15.6	2.6	5.1
Cc1ccc(C)c(OCC(=O)N/N=C/c2c(C)nn(-c3ccccc3)c2Cl)c1	34.4	30.8	-20.0	53.2*	10.7	10.5	-9.3
O=C(Nc1cccc(Cl)c1)Nc1ccc2c(c1)OCO2	32.1	69.1	15.3	10.8	18.9	9.3	6.2
Cc1ccc(S(=O)(=O)NC(C)(C)C)cc1C(=O)OCC(=O)N1CCCC1=O	-5.0	6.5	-18.0	-19.6	1.1	x	x
O=C(Nc1nc2ccsc2c(=O)s1)c1ccco1	-0.5	17.7	0.6	-3.8	0.8	x	x
CN(C)c1ccc2c3c(cccc13)C(=O)N(c1ccccc1)C2=O	3.2	19.7	5.3	x	x	x	x
O=C(C1CCN(c2ncnc3c2nc2n3CCCCC2)CC1)N1CCN(c2cccc(Cl)c2)CC1	31.3	25.8	5.4	63.4*	9.4	21.9	-1.7
CCNC(=O)C1CCCN(C(=O)c2cc(OC)c(OC)c(OC)c2)CC1 (stereo not drawn)	x	x	x	-22.5	2.1	x	x
Cc1ccc(S(=O)(=O)N2[C@@H](c3ccc(F)cc3)C(C(=O)O)=CC[C@H]2c2ccc(Cl)cc2)cc1	-2.2	46.3	-10.0	18.8	2.3	x	x
O=C(COc1ccc(Br)cc1)Nc1ccncc1	18.5	21.9	10.3	-0.8	4.3	x	x
